Screens as filed in PubChem BioAssay.
An excerpt weighted towards active compounds, which were near 1% of everything screened.
FXIIa inh: factor XIIa (human) inhibition. actives 0.3% (n = 220,000). inhibition, % at 5 µM. purified FXIIa, Boc-QGR-AMC fluorogenic substrate, 2 h. P00748; in the data active = inhibition above about 40%;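 note: 0% = enzyme with no compound and 100% = blank without enzyme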
FXIa inh: factor XIa (human) inhibition | purified FXIa, Boc-Glu-Ala-Arg-AMC fluorogenic substrate | inhibition, % at 5 µM | actives 0.14% (n = 220,000) | P03951;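 active = inhibition of at least 40%; inactive = inhibition below 40%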;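 note: fluorescence of freed AMC excited at 355 nm; 0% = enzyme without compound and 100% = no enzyme blank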
thrombin 1536: inhibitors of human thrombin; P00734; alpha-thrombin, Boc-VPR-AMC fluorogenic substrate cleavage; inhibition, % at 5 µM; actives 0.26% (n = 220,000); AID 1046;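 active = inhibition at or above 40%; inactive = inhibition below 40%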;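 note: 0% = enzyme with no compound and 100% = wells without enzyme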
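Material: Human alpha-thrombin protein | Buffer or medium: pH 7.5 Tris-saline with Tween 20 | Reagent: Boc-VPR-AMC substrate, 15 µM final | Schedule: Reaction at ambient temperature | Detection: AMC fluorescence at 355 nm excitation and 460 nm emission | Evaluation: Percent inhibition scaled between no-compound controls and no-enzyme blanks | Controls: no-compound enzyme wells and no-enzyme blanks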
KLK5 inh: kallikrein 5 (human) inhibition; AID 873; inhibition, % at 5 µM; actives 0.59% (n = 210,000); Q9Y337; recombinant hK5, fluorogenic AMC substrate cleavage;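 active = inhibition of 40% or more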;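 note: 0% = enzyme controls without compound and 100% = no-enzyme blanks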
Target sequence (Q9Y337 67-293 limits assumed): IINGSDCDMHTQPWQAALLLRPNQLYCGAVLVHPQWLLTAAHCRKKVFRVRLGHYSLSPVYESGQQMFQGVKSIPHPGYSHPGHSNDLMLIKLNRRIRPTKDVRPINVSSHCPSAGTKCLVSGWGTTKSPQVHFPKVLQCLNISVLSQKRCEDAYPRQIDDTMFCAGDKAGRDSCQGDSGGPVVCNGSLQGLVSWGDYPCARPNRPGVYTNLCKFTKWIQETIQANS
* = called active by the depositor.

For Cc1cc(=O)oc2cc(OCc3ccc(C(=O)OCC(=O)Nc4ccccc4OC(F)F)cc3)ccc12 the results were FXIIa inh 8, FXIa inh 8, thrombin 1536 -2 and KLK5 inh -8.
`Nc1nnc(SCC(=O)c2ccc3ccccc3c2)s1` gave FXIIa inh -6, FXIa inh -1, thrombin 1536 -3 and KLK5 inh -5.
For N#CC1=C(SCC(=O)Nc2ccc(C(=O)O)cc2)NC(=O)CC1c1ccco1 (stereo not given) the results were FXIIa inh 5, FXIa inh 0, thrombin 1536 -7 and KLK5 inh -6.
For O=C(NNc1cc(Cl)ccc1Cl)c1c(F)cccc1Cl the results were FXIIa inh 42*, FXIa inh 32, thrombin 1536 8 and KLK5 inh 35.
Screening CC(C)OC(=O)C1C2C=CC3(CN(Cc4cccs4)C(=O)C13)O2 (stereo not given) returned FXIIa inh 16, FXIa inh 7, thrombin 1536 4 and KLK5 inh -5.
Screening Cc1ccc2nc(SCC3CCCCO3)[nH]c2c1 (stereo not given) returned FXIIa inh 10, FXIa inh 1, thrombin 1536 0 and KLK5 inh 3.
For CC(OC(=O)CCCN1C(=O)c2ccccc2C1=O)C(=O)Nc1ncc(Cl)cc1Cl (stereo not given) the results were FXIIa inh -1, FXIa inh 1, thrombin 1536 26 and KLK5 inh 70*.
For Cc1cccc(C(=O)Nc2sc(C)c(-c3ccccc3)c2C#N)c1 the results were FXIIa inh 6, FXIa inh 10, thrombin 1536 53* and KLK5 inh 56*.
`CCCN1CCN(C(=O)Nc2cccc(C(F)(F)F)c2)CC1` gave FXIIa inh 8, FXIa inh 12, thrombin 1536 1 and KLK5 inh -2.
O=S(=O)(c1cc(Cl)ccc1Cl)N1CCCC1 was read as FXIIa inh 11, FXIa inh -9, thrombin 1536 3 and KLK5 inh -11.
`COC(=O)/C(=C/Nc1ccccc1)[N+](=O)[O-]` gave FXIIa inh 46*, FXIa inh 27, thrombin 1536 3 and KLK5 inh -2.
Cc1ccc(C(C)C)c(OCc2nc(-c3nonc3N)no2)c1 was read as FXIIa inh 22, FXIa inh -1, thrombin 1536 10 and KLK5 inh 54*.
CN(c1ccccc1)S(=O)(=O)c1ccc(NC(=S)NC(=O)c2ccccc2)cc1 was read as FXIIa inh 95*, FXIa inh 4, thrombin 1536 -4 and KLK5 inh -12.
`CCn1nc(C)c(CNC(=O)c2cc(COc3ccc(F)cc3Cl)on2)c1C` gave FXIIa inh 43*, FXIa inh 23, thrombin 1536 29 and KLK5 inh 28.
For O=C1CN(CC(=O)N2CCOCC2)c2ccccc2O1 the results were FXIIa inh 24, FXIa inh 14, thrombin 1536 11 and KLK5 inh 42*.
Screening CCCN1C=CC(=CC=C(C#N)C#N)C=C1 returned FXIIa inh 22, FXIa inh 20, thrombin 1536 4 and KLK5 inh 67*.
For COc1cc(OC)c(S(=O)(=O)NC(C)C)cc1C(=O)O the results were FXIIa inh 2, FXIa inh -4, thrombin 1536 -3 and KLK5 inh -1.
`CCc1ccc(C2CC(=O)N(c3cccc(F)c3)C3=C2C(=O)OC3)cc1` (stereo not given) gave FXIIa inh 6, FXIa inh -5, thrombin 1536 -8 and KLK5 inh -4.
Screening CCCC(=O)n1nc(-c2cccnc2)nc1NCc1cccs1 returned FXIIa inh 13, FXIa inh 7 and thrombin 1536 100*.
Screening O=C1OC(/C=C/c2ccc(Cl)cc2)=NC/1=C/c1ccco1 returned FXIIa inh 9, FXIa inh 3, thrombin 1536 -1 and KLK5 inh -5.
Screening CCCCCCCSc1nnc(-c2ccccc2N)c(=O)[nH]1 returned FXIIa inh 1, FXIa inh -8, thrombin 1536 -15 and KLK5 inh 1.
Screening O=C(NCc1ccccn1)c1cn(-c2ccccc2)nc1-c1ccc(Cl)cc1 returned FXIIa inh -4, FXIa inh -9, thrombin 1536 58* and KLK5 inh 21.
`Cc1ccn2c(NC(=O)C(C)(C)Oc3ccc(Cl)cc3)c(-c3cccs3)nc2c1` gave FXIIa inh 11, FXIa inh 2, thrombin 1536 -8 and KLK5 inh -12.
CCC(C)(C(=O)NC1CCCCC1)N(Cc1ccco1)C(=O)c1ccccn1 (stereo not given) was read as FXIIa inh 54*, FXIa inh 20, thrombin 1536 2 and KLK5 inh -22.
O=C(Nc1nc(-c2ccccn2)cs1)C1CC1 was read as FXIIa inh 1, FXIa inh -7, thrombin 1536 -1 and KLK5 inh -5.
For Cc1ccccc1NC(=O)Cn1nnc2ccccc21 the results were FXIIa inh 27, FXIa inh 33, thrombin 1536 14 and KLK5 inh 22.
`Cc1ccc(NC(=O)c2cccs2)cc1` gave FXIIa inh 10, FXIa inh -3, thrombin 1536 -1 and KLK5 inh -5.
`CCOc1ccc(C(=O)n2cnnc2N)cc1` gave FXIIa inh 38, FXIa inh 7, thrombin 1536 -3 and KLK5 inh 41*.
`CC(=O)Nc1ccc(S(=O)(=O)NCc2cccnc2)cc1` gave FXIIa inh 1, FXIa inh 22, thrombin 1536 31 and KLK5 inh 47*.
Screening CSc1nc(Sc2ccc(Cl)cc2)c2ccccc2n1 returned FXIIa inh 15, FXIa inh 11, thrombin 1536 20 and KLK5 inh 62*.
Cc1[nH][nH]c(=O)c1C(c1cc([N+](=O)[O-])ccc1O)c1c(C)[nH][nH]c1=O was read as FXIIa inh 8, FXIa inh 13, thrombin 1536 23 and KLK5 inh 57*.
For CCCCCOC(=O)Nc1nnc(CCCCC)s1 the results were FXIIa inh 47*, FXIa inh 4, thrombin 1536 -8 and KLK5 inh -21.
CCn1c(SCC(=O)NCc2cccs2)nnc1-c1cccs1 was read as FXIIa inh -6, FXIa inh -2, thrombin 1536 -5 and KLK5 inh 8.
Cc1ccc(Cn2c(O)c(N=NC(=S)Nc3ccccc3F)c3cc(S(=O)(=O)N4CCOCC4)ccc32)cc1 was read as FXIIa inh 37, FXIa inh 50*, thrombin 1536 2 and KLK5 inh 95*.
Screening CCNc1nc(NCC)nc(OCCNS(=O)(=O)c2cc(C)ccc2C)n1 returned FXIIa inh 0, FXIa inh 20, thrombin 1536 34 and KLK5 inh 53*.
`O=C(CN(c1ccccn1)S(=O)(=O)c1ccccc1)N/N=C/c1cccc([N+](=O)[O-])c1` gave FXIIa inh 2, FXIa inh 2, thrombin 1536 -10 and KLK5 inh 1.
Cc1cc(C)c(S(=O)(=O)ON2C(=O)c3ccccc3C2=O)cc1C was read as FXIIa inh 38, FXIa inh 72*, thrombin 1536 56* and KLK5 inh 29.
CCOCC(O)CNc1ccccc1 (stereo not given) was read as FXIIa inh 10, FXIa inh 7, thrombin 1536 1 and KLK5 inh -1.
